Measurements: ChEMBL document CHEMBL3808290, “Discovery of Potent, Orally Bioavailable Inhibitors of Human Cytomegalovirus” (ACS Med Chem Lett, 2016)
Converted amounts (≈) assume the structure as drawn.

Key:
[1] = Cytotoxicity against human MRC5 cells; type: cell-based
Human betaherpesvirus 5 [2] = experiment: Antiviral activity against HCMV AD169 infected in human MRC5 cells by CPE assay; type: functional, organism-based; conditions: Human betaherpesvirus 5, AD169, MRC5
In short: (§1)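 MRC-5 fibroblasts were infected with HCMV and inhibition was read as protection from virus-induced cytopathic effect. EC50 is the half-maximal effect concentration, averaged over at least duplicate experiments, each run in triplicate.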

Liver microsome = experiment: Metabolic stability in human liver microsomes assessed as compound hydrolysis in absence of NADPH
Salmonella typhimurium = experiment: Genotoxicity in Salmonella typhimurium by Ames test; type: toxicity, organism-based; conditions: salmonella enterica subsp. enterica serovar typhimurium
[3] = Half life of compound in human liver microsomes; type: ADME
Cytochrome P450 3A4 = Cytochrome P450 3A4 (Homo sapiens, UniProt P08684); experiment: Inhibition of CYP3A4 (unknown origin); type: ADME
Cytochrome P450 2C9 = Cytochrome P450 2C9 (Homo sapiens, UniProt P11712); experiment: Inhibition of CYP2C9 (unknown origin); type: ADME
[4] = Solubility of the compound at pH 6.8; type: physicochemical; conditions: buffer
Human betaherpesvirus 5 [5] = experiment: Antiviral activity against HCMV AD169 assessed as inhibition of viral infection in human MRC5 cells by RT-qPCR method; type: functional, organism-based; conditions: Human betaherpesvirus 5, AD169, MRC5
In short: (§2)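 Infected cells were treated with compound added at the same time as virus, so only a single cycle of viral replication is scored. Viral replication was read by RT-qPCR and EC50 was taken as the half-maximal effect concentration. Each value is at least the mean of duplicate experiments, each run in triplicate.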

Cytochrome P450 2C8 = target: T1, Cytochrome P450 2C8 (Homo sapiens, UniProt P10632); experiment: Inhibition of CYP2C8 (unknown origin); type: ADME
T1 sequence (P10632 whole entry): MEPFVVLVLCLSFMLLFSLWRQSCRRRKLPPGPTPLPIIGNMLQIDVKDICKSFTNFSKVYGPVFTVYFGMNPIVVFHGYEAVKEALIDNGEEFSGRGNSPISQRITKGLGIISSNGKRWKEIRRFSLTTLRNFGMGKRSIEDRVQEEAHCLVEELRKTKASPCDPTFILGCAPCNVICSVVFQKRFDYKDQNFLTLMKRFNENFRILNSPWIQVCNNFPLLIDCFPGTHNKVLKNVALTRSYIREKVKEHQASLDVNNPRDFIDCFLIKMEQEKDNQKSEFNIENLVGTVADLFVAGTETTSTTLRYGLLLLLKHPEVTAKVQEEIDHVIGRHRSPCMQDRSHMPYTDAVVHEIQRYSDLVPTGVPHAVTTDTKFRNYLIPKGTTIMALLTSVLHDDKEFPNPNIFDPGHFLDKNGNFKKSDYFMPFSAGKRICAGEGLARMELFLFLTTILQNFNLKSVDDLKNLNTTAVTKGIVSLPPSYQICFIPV

[6] = Volume of distribution at steady state in rat; type: ADME, organism-based; conditions: in vivo, read-out: Vdss
Human betaherpesvirus 5 [7] = experiment: Antiviral activity against HCMV VR1814 infected in human ARPE19 cells after 72 hrs by cell-to-cell spread assay; type: functional, organism-based; conditions: Human betaherpesvirus 5, VR1814, ARPE-19, 72 h
In short: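 ARPE-19 cells were infected and replication ran for 24 h. Medium and free virus were then removed, and Cytogam neutralizing antibody plus fresh medium were added. After 48 h, allowing one full replication cycle, compounds were added. After a further 72 h, infected nuclei were stained with fluorescent anti-IE1 antibody and clusters imaged. IC50 came from dose-response curves, averaging at least duplicate experiments run in triplicate.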

[8] = Oral bioavailability in rat; type: ADME, organism-based; conditions: in vivo
Human betaherpesvirus 5 [9] = experiment: Antiviral activity against HCMV VR1814 assessed as inhibition of viral infection in human MRC5 cells by RT-qPCR method; type: functional, organism-based; conditions: Human betaherpesvirus 5, VR1814, MRC5; in short: as §2
[10] = Half life of compound in rat; type: ADME, organism-based; conditions: in vivo
Cytochrome P450 2D6 = Cytochrome P450 2D6 (Homo sapiens, UniProt P10635); experiment: Inhibition of CYP2D6 (unknown origin); type: ADME
Human betaherpesvirus 5 [11] = experiment: Antiviral activity against HCMV VR1814 assessed as inhibition of viral infection in human ARPE19 cells by RT-qPCR method; type: functional, organism-based; conditions: Human betaherpesvirus 5, VR1814, ARPE-19; in short: as §2
Human betaherpesvirus 5 [12] = experiment: Antiviral activity against HCMV TB40 assessed as inhibition of viral infection in human MRC5 cells by RT-qPCR method; type: functional, organism-based; conditions: Human betaherpesvirus 5, TB40, MRC5; in short: as §2
Human betaherpesvirus 5 [13] = experiment: Antiviral activity against HCMV TR assessed as inhibition of viral infection in human MRC5 cells by RT-qPCR method; type: functional, organism-based; conditions: Human betaherpesvirus 5, TR; in short: as §2
[14] = Apparent permeability across apical to basolateral side in human Caco2 cells; type: ADME, cell-based; conditions: Caco-2
Human betaherpesvirus 5 [15] = experiment: Antiviral activity against HCMV TR infected in human MRC5 cells by CPE assay; type: functional, organism-based; conditions: Human betaherpesvirus 5, TR; in short: as §1

Sequence of Cytochrome P450 3A4 (P08684 whole entry): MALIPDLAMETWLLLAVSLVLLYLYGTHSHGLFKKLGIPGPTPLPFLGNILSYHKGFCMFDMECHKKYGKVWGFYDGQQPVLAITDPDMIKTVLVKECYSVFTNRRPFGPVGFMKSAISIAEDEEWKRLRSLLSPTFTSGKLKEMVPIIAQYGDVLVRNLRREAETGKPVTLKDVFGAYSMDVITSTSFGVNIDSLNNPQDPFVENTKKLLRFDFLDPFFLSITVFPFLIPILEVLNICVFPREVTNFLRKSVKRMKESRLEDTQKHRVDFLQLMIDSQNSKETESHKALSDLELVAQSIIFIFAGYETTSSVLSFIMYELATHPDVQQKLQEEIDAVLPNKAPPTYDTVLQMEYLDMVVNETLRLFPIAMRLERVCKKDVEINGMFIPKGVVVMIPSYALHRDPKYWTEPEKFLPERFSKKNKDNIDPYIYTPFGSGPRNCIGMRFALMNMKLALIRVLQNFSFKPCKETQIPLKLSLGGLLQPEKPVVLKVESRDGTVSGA
Sequence of Cytochrome P450 2C9 (P11712 whole entry): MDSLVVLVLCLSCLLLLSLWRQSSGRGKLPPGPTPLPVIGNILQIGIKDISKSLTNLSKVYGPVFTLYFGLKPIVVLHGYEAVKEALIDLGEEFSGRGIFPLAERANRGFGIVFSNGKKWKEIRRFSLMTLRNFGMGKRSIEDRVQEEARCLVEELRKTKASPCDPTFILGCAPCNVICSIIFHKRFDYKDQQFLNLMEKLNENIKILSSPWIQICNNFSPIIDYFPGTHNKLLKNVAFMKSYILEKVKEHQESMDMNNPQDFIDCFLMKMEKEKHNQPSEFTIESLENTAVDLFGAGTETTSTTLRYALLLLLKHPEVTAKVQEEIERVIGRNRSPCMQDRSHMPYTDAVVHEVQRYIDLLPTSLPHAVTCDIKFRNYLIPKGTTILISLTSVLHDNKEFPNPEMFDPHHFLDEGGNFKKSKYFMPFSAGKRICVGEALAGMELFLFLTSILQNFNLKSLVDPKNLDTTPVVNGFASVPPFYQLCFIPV
Sequence of Cytochrome P450 2D6 (P10635 whole entry): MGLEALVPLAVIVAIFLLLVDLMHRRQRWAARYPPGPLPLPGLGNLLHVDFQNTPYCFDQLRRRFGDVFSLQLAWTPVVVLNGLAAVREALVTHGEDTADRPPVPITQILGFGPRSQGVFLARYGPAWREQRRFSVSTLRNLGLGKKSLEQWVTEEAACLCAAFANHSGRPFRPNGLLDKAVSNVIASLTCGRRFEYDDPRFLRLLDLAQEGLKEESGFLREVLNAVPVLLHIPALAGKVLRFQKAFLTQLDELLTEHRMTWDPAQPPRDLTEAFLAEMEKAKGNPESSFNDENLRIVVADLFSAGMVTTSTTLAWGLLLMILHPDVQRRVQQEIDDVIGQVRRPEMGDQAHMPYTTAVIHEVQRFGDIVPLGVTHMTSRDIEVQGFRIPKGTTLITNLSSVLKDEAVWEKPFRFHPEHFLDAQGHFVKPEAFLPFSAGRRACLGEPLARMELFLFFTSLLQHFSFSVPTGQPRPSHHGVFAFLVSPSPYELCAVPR

Row | Compound | CC50 [1] [µM] | EC50 (Human betaherpesvirus 5 [2]) [µM] | Stability (Liver microsome) | Activity (Salmonella typhimurium) | half-life [3] [h] | IC50 (Cytochrome P450 3A4) [µM] | IC50 (Cytochrome P450 2C9) [µM] | solubility [4] [µg/mL] | EC50 (Human betaherpesvirus 5 [5]) [µM] | other results
1 | COc1cccc(C(=O)Nc2ccc(NC(=O)c3ccco3)cc2)c1F | > 57 | 8 |  |  |  |  |  |  |  | 
2 | O=C(Cc1ccc(NC(=O)c2cscn2)nc1)Nc1cc(C(F)(F)F)cc(C(F)(F)F)c1 | > 57 | 0.44 | Stable | Toxic |  |  |  |  |  | 
3 | COc1cccc(C(=O)Nc2ccc(NC(=O)c3cocn3)cc2)c1 | > 57 | 4.4 |  |  | 1.63 |  |  |  |  | 
4 | O=C(Nc1ccc(NC(=O)c2ccco2)cc1)c1cccc(Cl)c1 | > 57 | 1.1 |  |  | 0.233 |  |  |  |  | 
5 | O=C(Nc1ccc(/N=C(\S)Nc2cc(C(F)(F)F)cc(C(F)(F)F)c2)cc1)c1csnn1 | 36 | 0.25 |  |  | 1.83 |  |  |  |  | 
6 | O=C(Nc1ccn(-c2cn(Cc3cccc(C(F)(F)F)c3)cn2)c(=O)c1)c1cscn1 |  |  |  |  | > 2 | 1.9 | 2.1 | < 0.16 | > 5.8 | 
7 | COc1cccc(C(=O)Nc2ccc(NC(=O)c3cscn3)cc2)c1 | > 57 | 0.64 |  |  | 0.367 |  |  |  |  | 
8 | CC(c1cccc(C(F)(F)F)c1)n1cnc(-n2ccc(NC(=O)c3cscn3)cc2=O)c1 (stereo unspecified) |  |  |  |  |  |  | 2.1 | < 0.1 | 2.4 | IC50 (Cytochrome P450 2C8): 1.7 µM
9 | Cc1ccc(C(C)(O)c2nc(-n3ccc(NC(=O)c4cscn4)cc3=O)c[nH]2)cc1 (stereo unspecified) |  |  |  |  | 1.2 | > 30 | 14 | 16 (≈ 38 µM) | 1.9 | IC50 (Cytochrome P450 2C8): 18 µM
10 | O=C(Cc1ccc(NC(=O)c2cscn2)cn1)Nc1cc(C(F)(F)F)cc(C(F)(F)F)c1 | > 57 | 0.54 | Stable | Toxic |  |  |  |  |  | 
11 | O=C(Cn1ccc(NC(=O)c2cscn2)cc1=O)Nc1cc(C(F)(F)F)cc(C(F)(F)F)c1 | 28 | 0.44 | Stable | Non-toxic |  |  |  |  |  | 
12 | CC(O)(c1cccc(C(F)(F)F)c1)c1nc(-n2ccc(NC(=O)c3cscn3)cc2=O)c[nH]1 (stereo unspecified) |  |  |  |  | > 2 | > 30 | 3 | 76 (≈ 160 µM) | 0.54 | Vd [6]: 2.5 L; EC50 (Human betaherpesvirus 5 [7]): 0.8 µM; IC50 (Cytochrome P450 2C8): 4.7 µM; bioavailability [8]: 72%; EC50 (Human betaherpesvirus 5 [9]): 0.91 µM; half-life [10]: 1.9 h; IC50 (Cytochrome P450 2D6): 17 µM; EC50 (Human betaherpesvirus 5 [11]): 1.7 µM; EC50 (Human betaherpesvirus 5 [12]): 0.25 µM; EC50 (Human betaherpesvirus 5 [13]): 0.47 µM
13 | CC(C)CC(O)(c1cccc(C(F)(F)F)c1)c1nc(-n2ccc(NC(=O)c3cscn3)cc2=O)c[nH]1 (stereo unspecified) |  |  |  |  | 0.267 | > 30 | 0.15 | < 0.1 | 0.028 | 
14 | O=C(Nc1ccc2nc(NCc3cc(C(F)(F)F)cc(C(F)(F)F)c3)sc2c1)c1cscn1 | > 57 | 0.43 | Unstable | Toxic |  |  |  |  |  | 
15 | COc1cccc(C(=O)Nc2ccc(NC(=O)c3cncnc3)cc2)c1 | > 57 | > 57 |  |  |  |  |  |  |  | 
16 | O=C(Nc1ccc(-c2c[nH]c(-c3cc(C(F)(F)F)cc(C(F)(F)F)c3)n2)cc1)c1cscn1 | 7.8 | 0.13 | Unstable | Toxic |  |  |  |  |  | 
17 | COc1cccc(C(=O)Nc2ccc(NC(=O)c3csnn3)cc2)c1 | > 57 | 3 |  |  | 0.567 |  |  |  |  | 
18 | O=C(Cc1ccc(NC(=O)c2cscn2)cc1)Nc1cc(C(F)(F)F)cc(C(F)(F)F)c1 | 36 | 0.13 | Unstable | Toxic |  |  |  |  |  | 
19 | CC(C)OC(c1cccc(C(F)(F)F)c1)c1nc(-n2ccc(NC(=O)c3cscn3)cc2=O)c[nH]1 (stereo unspecified) |  |  |  |  | > 2 | > 30 | 1.4 | < 0.1 | 0.11 | IC50 (Cytochrome P450 2C8): 0.18 µM
20 | O=C(Nc1ccc2nc(Cc3cc(C(F)(F)F)cc(C(F)(F)F)c3)[nH]c2c1)c1cscn1 | > 57 | 2.3 | Stable | Toxic |  |  |  |  |  | 
21 | O=C(Cc1cc(C(F)(F)F)cc(C(F)(F)F)c1)Nc1ccc2nc(NC(=O)c3cscn3)sc2c1 | > 57 | 0.25 | Stable | Toxic |  |  |  |  |  | 
22 | CC(c1cccc(C(F)(F)F)c1)c1nc(-n2ccc(NC(=O)c3cscn3)cc2=O)c[nH]1 (stereo unspecified) |  |  |  |  | > 2 | > 30 | 0.031 | < 0.1 | 0.15 | 
23 | O=C(Nc1ccc(NC(=O)c2ccco2)cc1)c1cccnc1 | > 57 | 38 |  |  |  |  |  |  |  | 
24 | O=C(Nc1ccn(-c2c[nH]c(C(O)c3cccc(C(F)(F)F)c3)n2)c(=O)c1)c1cscn1 (stereo unspecified) |  |  |  |  | > 2 | > 30 | 7.3 |  | 0.47 | IC50 (Cytochrome P450 2C8): 4.3 µM
25 | O=C(Nc1ccc(NC(=O)c2ccco2)cc1)c1ccc(Cl)c(C(F)(F)F)c1 | > 57 | 0.34 |  |  | 0.233 |  |  |  |  | 
26 | Cc1cccc(C(C)(O)c2nc(-n3ccc(NC(=O)c4cscn4)cc3=O)c[nH]2)c1 (stereo unspecified) |  |  |  |  |  | > 30 | 13 | 63 (≈ 149 µM) | 3.6 | IC50 (Cytochrome P450 2C8): 21 µM
27 | O=C(Cc1cc(C(F)(F)F)cc(C(F)(F)F)c1)Nc1ccc(NC(=O)c2cscn2)cc1 | > 57 | 0.22 | Unstable | Toxic | 1.57 |  |  |  |  | 
28 | COc1cccc(C(=O)Nc2ccc(NC(=O)c3ccco3)cc2)c1 | > 82 | 4 |  |  | 0.2 | > 30 |  | 1.9 (≈ 5.65 µM) | 2.5 | Papp A→B [14]: 110 nm/s; IC50 (Cytochrome P450 2D6): > 30 µM; EC50 (Human betaherpesvirus 5 [15]): 8.2 µM
